Assay results published in ChEMBL document CHEMBL1147795, “cis-2,5-dicyanopyrrolidine inhibitors of dipeptidyl peptidase IV: synthesis and in vitro, in vivo, and X-ray crystallographic characterization” (J Med Chem, 2006).
One block for each molecule: values may come before it. Active and inactive are the calls of the source. The rule behind the calls is not given here.

Legend:
Dipeptidyl peptidase 4 = Dipeptidyl peptidase 4 (Homo sapiens, UniProt P27487); experiment: Inhibition of human recombinant DPP4
Rattus norvegicus = species: Rattus norvegicus; experiment: Hepatic clearance in Sprague-Dawley rat; assay type: ADME, organism-based, Liver; conditions: in vivo
Procedure, shortened: (§1)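 Male Sprague-Dawley rats (200-250 g), jugular vein cannulated. IV bolus 1.0 mg/kg in sterile saline; oral gavage 5.0 mg/kg in 0.5% methylcellulose. Blood sampled 0 to 24 h into lithium heparin, plasma frozen at -70 °C, compound quantified by LC/MS/MS after acetonitrile protein precipitation (standard curve 1.0-2000 ng/mL).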

[1] = Volume of distribution in Sprague-Dawley rat; assay type: ADME, organism-based; conditions: in vivo, read-out: Vdss; procedure, shortened: as §1
[2] = Half life in Sprague-Dawley rat at 1 mg/kg, iv; assay type: ADME, organism-based; design: dose 1 mg/kg, route intravenous; conditions: in vivo; procedure, shortened: as §1
[3] = target: Dipeptidyl peptidase 4 (Mus musculus) (UniProt P28843); experiment: Lowering of glucose level in diabetic KK/H1J mouse at 3 mg/kg, po; assay type: functional, organism-based; design: dose 3 mg/kg
Procedure, shortened: (§2)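 Diabetic KK/H1J mice fasted overnight, 10 per group, dosed orally in 0.5% methylcellulose. Glucose given orally at t = 15 min; plasma glucose at t = 45 min.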

[4] = Half life in Sprague-Dawley rat at 5 mg/kg, po; assay type: ADME, organism-based; design: dose 5 mg/kg, route oral; conditions: in vivo; procedure, shortened: as §1
[5] = Bioavailability in Sprague-Dawley rat; assay type: ADME, organism-based; conditions: in vivo; procedure, shortened: as §1
[6] = target: Dipeptidyl peptidase 4 (Mus musculus) (UniProt P28843); experiment: Lowering of glucose level in diabetic KK/H1J mouse at 10 mg/kg, po; assay type: functional, organism-based; design: dose 10 mg/kg; procedure, shortened: as §2
[7] = target: Dipeptidyl peptidase 4 (Mus musculus) (UniProt P28843); experiment: Increase in plasma GLP1 level in KK mouse at 5 mg/kg, po after 2 hrs; assay type: functional, organism-based; design: dose 5 mg/kg
Procedure, shortened: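 Fed KK mice dosed 5 mg kg^-1 orally at t = 0. Blood sampled at intervals over 2 h for plasma GLP-1 and DPP-IV activity.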

[8] = target: Dipeptidyl peptidase 4 (Mus musculus) (UniProt P28843); experiment: Lowering of glucose level in diabetic KK/H1J mouse at 2.5 mg/kg, po; assay type: functional, organism-based; design: dose 2.5 mg/kg; procedure, shortened: as §2
[9] = target: Dipeptidyl peptidase 4 (Mus musculus) (UniProt P28843); experiment: Lowering of glucose level in diabetic KK/H1J mouse at 0.3 mg/kg, po; assay type: functional, organism-based; design: dose 0.3 mg/kg
Procedure, shortened: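 Overnight-fasted diabetic KK/H1J mice, 10 per group, given compound orally in 0.5% methylcellulose (0.2 mL per mouse), then an oral glucose challenge at t = 15 min. Retro-orbital bleeds were taken at 0, 15 and 45 min for plasma glucose. […] Scored significant or nonsignificant.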

Sequence of Dipeptidyl peptidase 4 (P27487 whole entry): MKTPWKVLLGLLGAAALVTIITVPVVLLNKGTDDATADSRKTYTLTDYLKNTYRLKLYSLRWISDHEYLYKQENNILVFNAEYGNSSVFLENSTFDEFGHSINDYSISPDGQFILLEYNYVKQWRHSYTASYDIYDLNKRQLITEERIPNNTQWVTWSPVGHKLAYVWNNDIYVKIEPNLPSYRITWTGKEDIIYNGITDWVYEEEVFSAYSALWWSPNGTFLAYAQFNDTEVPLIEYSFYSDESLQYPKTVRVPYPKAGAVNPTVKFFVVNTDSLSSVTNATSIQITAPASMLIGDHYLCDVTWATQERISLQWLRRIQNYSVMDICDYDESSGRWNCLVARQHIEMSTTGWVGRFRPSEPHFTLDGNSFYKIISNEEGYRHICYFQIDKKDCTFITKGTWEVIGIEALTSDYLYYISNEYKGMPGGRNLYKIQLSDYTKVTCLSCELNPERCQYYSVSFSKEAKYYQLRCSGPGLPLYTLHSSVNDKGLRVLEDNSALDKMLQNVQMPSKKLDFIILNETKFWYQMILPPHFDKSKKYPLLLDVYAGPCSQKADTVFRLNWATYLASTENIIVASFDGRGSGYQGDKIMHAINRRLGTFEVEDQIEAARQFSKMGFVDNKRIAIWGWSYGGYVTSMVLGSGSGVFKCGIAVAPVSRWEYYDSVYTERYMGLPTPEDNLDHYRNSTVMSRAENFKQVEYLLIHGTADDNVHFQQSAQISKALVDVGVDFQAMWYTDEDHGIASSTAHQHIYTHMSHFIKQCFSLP
Sequence of Dipeptidyl peptidase 4 (Mus musculus) (P28843 whole entry, looked up): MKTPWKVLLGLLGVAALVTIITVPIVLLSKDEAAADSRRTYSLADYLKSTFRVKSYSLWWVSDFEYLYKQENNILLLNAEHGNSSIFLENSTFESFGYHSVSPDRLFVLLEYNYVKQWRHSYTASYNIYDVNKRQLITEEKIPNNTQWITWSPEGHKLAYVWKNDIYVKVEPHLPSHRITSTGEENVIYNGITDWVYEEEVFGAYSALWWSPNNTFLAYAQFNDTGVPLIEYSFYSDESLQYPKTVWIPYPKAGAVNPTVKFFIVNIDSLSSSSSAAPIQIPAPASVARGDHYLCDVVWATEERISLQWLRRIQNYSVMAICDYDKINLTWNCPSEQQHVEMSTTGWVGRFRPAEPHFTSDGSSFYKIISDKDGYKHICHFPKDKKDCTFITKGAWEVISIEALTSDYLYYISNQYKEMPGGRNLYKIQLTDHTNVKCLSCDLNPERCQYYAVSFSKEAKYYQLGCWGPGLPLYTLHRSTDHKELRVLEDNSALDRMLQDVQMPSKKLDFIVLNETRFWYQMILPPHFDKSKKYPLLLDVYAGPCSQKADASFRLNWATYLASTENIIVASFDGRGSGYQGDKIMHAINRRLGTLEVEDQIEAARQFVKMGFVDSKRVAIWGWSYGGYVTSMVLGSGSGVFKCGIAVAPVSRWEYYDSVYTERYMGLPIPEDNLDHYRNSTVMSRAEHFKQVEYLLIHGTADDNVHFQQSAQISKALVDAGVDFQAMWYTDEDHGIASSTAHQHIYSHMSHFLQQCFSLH

IC50 (Dipeptidyl peptidase 4): > 3 µM
SMILES: C[C@@H]1CC(C)(NCC(=O)N2[C@H](C#N)CC[C@@H]2C#N)C[C@@H]1C (some centres not stated)

CL (Rattus norvegicus): 80 mL/min/kg | Vd [1]: 3.1 L/kg | half-life [2]: 36 min | Activity [3]: 55%
SMILES: N#C[C@@H]1CC[C@H](C#N)N1C(=O)CNC12CC3CC(CC(C3)C1)C2

IC50 (Dipeptidyl peptidase 4): > 3 µM
SMILES: N#C[C@@H]1CC[C@H](C#N)N1C(=O)CNC1(Cc2ccccc2)CCCCC1

IC50 (Dipeptidyl peptidase 4): > 3 µM
SMILES: CC(C)(C)C(C)(C)NCC(=O)N1[C@H](C#N)CC[C@@H]1C#N

IC50 (Dipeptidyl peptidase 4): > 3 µM
SMILES: N#C[C@@H]1CC[C@H](C#N)N1C(=O)CNC1(CCCO)CCCCC1

IC50 (Dipeptidyl peptidase 4): > 30 µM
SMILES: C[C@H]1CC[C@@H](C#N)N1C(=O)CNC12CC3CC(CC(C3)C1)C2

IC50 (Dipeptidyl peptidase 4): > 3 µM
SMILES: CCC(C)(C)C1CCC(C)(NCC(=O)N2[C@H](C#N)CC[C@@H]2C#N)C1 (some centres not stated)

IC50 (Dipeptidyl peptidase 4): > 3 µM
SMILES: CC1(NCC(=O)N2[C@H](C#N)CC[C@@H]2C#N)COC(C)(C)OC1

IC50 (Dipeptidyl peptidase 4): > 3 µM
SMILES: CC1(C)CCCC1(C)NCC(=O)N1[C@H](C#N)CC[C@@H]1C#N (some centres not stated)

IC50 (Dipeptidyl peptidase 4): > 3 µM
SMILES: N#C[C@@H]1CC[C@H](C#N)N1C(=O)CNC1(CCO)CCCC1

CL (Rattus norvegicus): 130 mL/min/kg | IC50 (Dipeptidyl peptidase 4): 0.074 µM | half-life [4]: 84 min | bioavailability [5]: 42% | Vd [1]: 2.7 L/kg | half-life [2]: 24 min | Activity [3]: 45%
SMILES: N#C[C@@H]1CC[C@H](C#N)N1C(=O)CNC12CC3CC(CC(O)(C3)C1)C2

IC50 (Dipeptidyl peptidase 4): > 30 µM
SMILES: N#C[C@@H]1C[C@H](O)CN1C(=O)CNC12CC3CC(CC(C3)C1)C2

IC50 (Dipeptidyl peptidase 4): > 3 µM
SMILES: CNC(=O)C1(NCC(=O)N2[C@H](C#N)CC[C@@H]2C#N)CCCC1

Activity [6]: 67% | Activity [7]: Active | Activity [8]: 59% | Activity [9]: 46%
SMILES: N#C[C@@H]1CC[C@H](C#N)N1C(=O)CNC1(CO)CCCC1

IC50 (Dipeptidyl peptidase 4): > 3 µM
SMILES: CCC(C)(C)NCC(=O)N1[C@H](C#N)CC[C@@H]1C#N
